Screening data (PubChem)
STAT1 inh = STAT1 signaling inhibition; NIH 3T3 STAT1-luciferase reporter, IFN-gamma, luminescence; inhibition, % at 5.5 µM; hit rate 0.35% among 200,000;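 active means inhibition above a set limit, the mean inhibition across all tested compounds plus 3 SD, cut at about 34% in these data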;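 further: 0% = IFN-gamma with DMSO and 100% = IFN-gamma with 300 µM nifuroxazide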
STAT3 act = STAT3 signaling activation. U3A cells, IL-6 STAT3-luciferase reporter, luminescence; 100% = signal with IL-6 EC80 alone. activation (% of control), % at 5.6 µM. hit rate 0.91% among 190,000;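 active means activation above the screen-wide mean of compound activation plus 3 SD, cut at about 130% in these data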;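 further: 0% = background luminescence of wells with medium and substrate only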
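Detection: reporter luminescence signal / Assay system: STAT1-lacking human U3A cells, STAT3 luciferase reporter / Incubation: compound pre-incubation 1 h before IL-6, then 6 h stimulation at 37 °C / Control set: IL-6-only high control / Read-out: % activation relative to IL-6 control / Probe or stimulus: Interleukin-6, 33 ng/mL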
STAT1 act = activators of IFN-gamma induced STAT1 signaling. NIH 3T3 STAT1-luciferase reporter, luminescence; 100% = IFN-gamma alone, no compound. activation (% of control), % at 5.5 µM. hit rate 2.6% among 200,000. AID 932;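 active means activation above the screen-wide mean activation plus 3 SD, cut at about 130% in these data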;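 further: raw ratio to IFN-gamma control signal so 100% means no change and 0% no light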
NF-kB expr up = compounds increasing NF-kB expression in human neuronal cells. NF-kB reporter expression; hits give high values. fold change at 12.5 µM. AID 1239. hit rate 1.6% among 190,000; in the data active means fold change above about 3.3
STAT3 inh = reduces IL-6 driven STAT3 reporter signal; U3A cells, IL-6 STAT3-luciferase reporter, luminescence; host cell line lacks STAT1; AID 862; hit rate 0.89% among 190,000; inhibition, % at 5.5 µM;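 active means inhibition above the mean inhibition across all screened compounds plus 3 SD, cut at about 44% in these data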;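 further: 0% = DMSO only wells and 100% = 100 µM nifuroxazide control wells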
APP 5'UTR act = APP 5'UTR luciferase reporter activation. SH-SY5Y APP 5'UTR luciferase reporter, luminescence; zero percent = DMSO vehicle wells. activation, % at 2 µM. hit rate 1% among 190,000;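 active means activation above a set limit, based on mean plus 3 SD of controls, cut at about 140% in these data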
Active calls of the source: *; · = no result given. Only some compounds are listed: those with a hit (about 4.9% of all), similar ones and a draw of the others.

SMILES | STAT1 inh | STAT3 act | STAT1 act | NF-kB expr up | STAT3 inh | APP 5'UTR act
O=C(Nc1ccc(N2CCCC2=O)cc1)c1cccc(F)c1 | -41 | 74 | 138* | 5.4* | 33 | 57
COCCn1c(C)cc(C(=O)COC(=O)c2ccc3ncsc3c2)c1C | -35 | 106 | 132* | 1.1 | -4 | 83
O=C(COC(=O)C1Cc2ccccc2CN1C(=O)c1ccccc1)Nc1ccc(SC(F)F)cc1 (stereo not drawn) | -12 | 109 | 111 | 1.1 | -16 | 0
Cc1nn(C)cc1/C=C/C(=O)c1ccccc1 | -12 | 115 | 111 | 11* | -11 | 161*
CCSc1nn2c(=O)c3ccccc3nc2s1 | -33 | 76 | 131* | 2.4 | 34 | 43
O=C1C2C3C=CC(C3)C2C(=O)N1c1ccc(-c2nc3ccccc3o2)cc1 (stereo not drawn) | -47 | 102 | 143* | 1.3 | 2 | 32
Cc1ccccc1-n1ncc(C(C)NC(=O)c2ccco2)c1C (stereo not drawn) | -10 | 104 | 108 | 1.4 | 1 | 5
CCOC(=S)SCC(=O)N1CCc2cc(OC)ccc2C1C1C(=O)CCCC1=O (stereo not drawn) | 10 | 102 | 91 | 1.1 | -8 | -11
CCc1cc2cc(C(=O)Nc3ccccc3F)sc2s1 | -50 | 69 | 146* | 2.7 | 42 | 163*
CC(C)(C)n1ncc2c(=O)n(CC(=O)c3ccc(Cl)cc3)cnc21 | -59 | 105 | 154* | 2.8 | -4 | 121
c1ccc2nc(-c3nccs3)ccc2c1 | -38 | 94 | 131* | 1.2 | 12 | 39
CC(C)(C)c1cc(NC(=O)c2ccc(OC3CCCC3)cc2)no1 | -16 | 98 | 114 | 1.2 | 5 | 15
Cc1cc(/C=N/NC(=O)c2cccs2)c(C)n1-c1cnccn1 | -54 | 113 | 147* | 2.8 | -9 | 39
Nc1ncn(CC(=O)c2ccccc2)n1 | 2 | 99 | 98 | 6.2* | 8 | 28
COc1ccc(C(=O)Nc2scc(-c3ccc(Cl)cc3Cl)c2C(N)=O)cc1 | -53 | 96 | 148* | 1.1 | 10 | 80
CC1=CC(C)(C)N2C(=O)C3(C(C#N)=C(N)Oc4cc(O)ccc43)c3cccc1c32 (stereo not drawn) | -34 | 96 | 131* | 0.97 | 7 | -15
CCn1c(C(=O)OC)cc2c1ccn2-c1ccc(F)cc1 | -48 | 95 | 144* | 2.8 | 10 | 80
O=C(O)COn1c(-c2ccccc2)nc2ccc([N+](=O)[O-])cc21 | -48 | 113 | 143* | 0.91 | -7 | 39
Nc1c(-c2ccc(Cl)cc2)nnn1-c1ccccc1 | -35 | 99 | 132* | 3 | 6 | 89
O=C(NCCc1ccccc1)c1nc(-c2cccs2)no1 | -22 | 100 | 119 | 1.2 | 7 | 20
C=C(C)[C@@H]1CC=C(CN2CCC(CCOC)(C(=O)OCC)CC2)CC1 | 9 | 107 | 91 | 0.98 | -5 | -18
Cc1ccc(-c2cc(-c3ccccc3Cl)[nH]n2)c(O)c1 | -3 | 118 | 102 | 9.8* | -18 | 171*
Cn1c(=O)c2c(nc(Br)n2Cc2ccccc2Cl)n(C)c1=O | 5 | 93 | 95 | 1 | 15 | -4
COC(=O)c1ccc(NC(=S)NCCC2=CCCCC2)cc1 | 12 | 80 | 90 | 1 | 34 | 3
Cc1cc(N)n(-c2cc(C)c3ccccc3n2)n1 | -13 | 102 | 112 | 4.5* | 3 | 137*
SMILES | STAT1 inh | STAT3 act | STAT1 act | NF-kB expr up | STAT3 inh | APP 5'UTR act
Fc1ccc(NCc2cn3ccccc3n2)cc1 | -38 | 93 | 135* | 2.2 | 12 | 36
O=C(N/N=C/c1cccc(F)c1)NC1CCCCC1 | -21 | 105 | 120 | 1.4 | -11 | 13
COc1cc2[nH]c(-c3ccc(C)cc3)cc(=O)c2cc1OC | -8 | 107 | 107 | 1.1 | -11 | 12
CSCc1ccc(C(=O)Nc2ccc(C(N)=O)cc2)cc1 | -53 | 98 | 147* | 1.8 | 9 | 85
COC(=O)c1cc(C#N)c(N2CCN(C)CC2)nc1C | -2 | 99 | 100 | 1.2 | 9 | 5
C/C(=N\Nc1cccc(C(=O)O)c1)c1ccc(Cl)s1 | -37 | 98 | 135* | 2.1 | 8 | 86
CCc1nc(-c2ccc(C)nc2OC)no1 | 1 | 100 | 103 | 0.95 | 0 | -17
O=C(NCc1ccco1)c1ccc(-c2ccccc2Cl)o1 | -25 | 102 | 123 | 2.4 | 6 | 25
CCOC(=O)N=Nc1c(O)n(CC(=O)OC)c2ccccc12 | 3 | 100 | 96 | 1.3 | 11 | 4
COc1ccc(C(=O)N[C@H](C(=O)N2CCN(c3ccccc3F)CC2)C(C)C)cc1 | 1 | 103 | 99 | 0.86 | -4 | 4
Cc1sc2ncnc(SCC(=O)NC(=O)c3cccn3C)c2c1C | 6 | 94 | 95 | 1.3 | 7 | 2
Cc1cc(NCCCn2ccnc2)n2ncc(-c3ccc(Cl)cc3)c2n1 | -62 | 152* | 156* | 1.3 | -61 | 253*
O=C1OCCC1Sc1nnc(-c2ccc(F)cc2)n1Cc1ccccc1 (stereo not drawn) | 5 | 103 | 95 | 1.1 | 0 | -1
Cc1nn(C)cc1/C=C/C(=O)c1cccs1 | -14 | 119 | 116 | 6.3* | -18 | 126
NC1=NC(=O)/C(=C/c2c(OS(=O)(=O)c3ccc(Cl)cc3)ccc3ccccc23)S1 | 6 | 101 | 95 | 1 | -4 | 4
CCOc1cc(S(=O)(=O)NCc2cccs2)ccc1Cl | 4 | 98 | 96 | 1.2 | 7 | -2
Clc1ccccc1OCc1nnc(-c2ccccc2Br)o1 | -41 | 106 | 137* | 3.1 | -5 | 95
N#C/C(C(=O)Oc1ccccc1)=C1\C=CC=CN1 | -46 | 95 | 142* | 1.9 | 9 | 57
COc1cccc(C(=O)Nc2ccccc2N2CCCC2)c1 | 1 | 90 | 95 | 1.1 | 14 | -12
CC1CN(CCCCOc2ccc(F)cc2)CC(C)O1 (stereo not drawn) | -8 | 99 | 106 | 1.4 | 10 | -1
CC(C)CC1N=C2c3ccccc3N=C(SCc3cc(=O)n4ccccc4n3)N2C1=O (stereo not drawn) | 1 | 94 | 99 | · | 10 | 11
O=C(O)c1cc2c(s1)-c1ccccc1CC2 | -3 | 107 | 103 | 0.98 | -12 | 16
C(=N\NC1=Nc2cccc3cccc1c23)/c1cccnc1 | -54 | 131 | 150* | 1 | -27 | 74
S=C(c1ccc(-c2cccc(Cl)c2)o1)N1CCOCC1 | -15 | 110 | 115 | 5.7* | -7 | 141*
COc1cccc(N/C=C/c2onc(C)c2[N+](=O)[O-])c1 | -47 | 95 | 144* | 1.5 | 15 | 146*
CC(=O)c1ccc(NC(=O)Nc2ccc(Cl)cc2)cc1 | -36 | 105 | 133* | 3.6* | -5 | 166*
CN=c1scc(C)n1/N=C/c1ccc(O)cc1O | 56* | 52 | 49 | 3.8* | 61* | 156*
